# From paper PMC11235002 (BMJ Oncology, 2024)
# What was measured:
# [1] = INCB001158 plasma pharmacokinetics; format: in vivo, human; settings: for Cmax: Cmax (mean±SD); for half-life: t1/2 (mean±SD)
# [2] = tested on: patients with advanced or metastatic solid tumours; assay: Safety: treatment-emergent adverse events; format: in vivo, human
# Procedure, shortened: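 Safety covered monotherapy Parts 1a/2, with oral tablet or capsule dosing twice daily on days 1–28 of 28-day cycles. TEAEs were graded by CTCAE v4.03, which counts malignant progression as an AE. Laboratory values, vital signs and physical examinations were also monitored. The safety population was all patients receiving ≥1 dose. DLTs were defined as grade 3–4 toxicities, urea cycle inhibition, or AUC0–12h >100 µg.h/mL.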
# [3] = human, plasma, oral, 50 mg, Part 1a C1D1 single dose 50 mg (n=8)
# [4] = human, plasma, oral, 75 mg, Part 1a C1D1 single dose 75 mg (n=7)
smiles,measurement,setting,value
C[C@H](N)C(=O)N1C[C@H](CCCB(O)O)[C@](N)(C(=O)O)C1 [INCB001158],"dose proportionality of plasma exposure (Cmax, AUC)","[1]; after multiple oral administrations, 50 mg to 150 mg two times per day",increased approximately dose proportionally
same,AUC(0-inf),"[1]; human, plasma, oral, 50 mg",8860 ± 3810 ng·h/mL
same,Cmax,[1]; [3],795 ± 259 ng/mL
same,half-life,[1]; [3],5.5 ± 1.4 h
same,Cmax,[1]; [4],1350 ± 379 ng/mL
same,half-life,[1]; [4],5.3 ± 1 h
same,time to steady state,"[1]; monotherapy, from predose PK samples",< 1 week
same,TEAEs leading to dose reduction,[2]; monotherapy,no TEAE led to dose reduction
same,recommended phase 2 dose (RP2D),[2]; monotherapy,100 mg two times per day
same,serious TEAE abdominal pain,[2]; monotherapy,5.6%
same,serious TEAE back pain,[2]; monotherapy,2.8%
same,serious TEAE cellulitis,[2]; monotherapy,2.8%
same,serious TEAE malignant neoplasm progression,[2]; monotherapy,4.7%
same,serious TEAE small-intestinal obstruction,[2]; monotherapy,2.8%
same,"ALT increased, any-grade TEAE",[2]; monotherapy 50 mg bid (n=8),0 n (%)
same,"AST increased, any-grade TEAE",[2]; monotherapy 50 mg bid (n=8),1 (12.5) n (%)
same,"Abdominal pain, any-grade TEAE",[2]; monotherapy 50 mg bid (n=8),2 (25.0) n (%)
same,"Abdominal pain, grade ≥3 TEAE",[2]; monotherapy 50 mg bid (n=8),1 (12.5) n (%)
same,"Anaemia, any-grade TEAE",[2]; monotherapy 50 mg bid (n=8),3 (37.5) n (%)
same,"Anaemia, grade ≥3 TEAE",[2]; monotherapy 50 mg bid (n=8),1 (12.5) n (%)
same,Any TEAE,[2]; monotherapy 50 mg bid (n=8),7 (87.5) n (%)
same,Any grade ≥3 TEAE,[2]; monotherapy 50 mg bid (n=8),6 (75.0) n (%)
same,Any irTEAE,[2]; monotherapy 50 mg bid (n=8),0 n (%)
same,"Colitis, irTEAE",[2]; monotherapy 50 mg bid (n=8),0 n (%)
same,"Constipation, any-grade TEAE",[2]; monotherapy 50 mg bid (n=8),2 (25.0) n (%)
same,"Decreased appetite, any-grade TEAE",[2]; monotherapy 50 mg bid (n=8),0 n (%)
same,"Diarrhoea, any-grade TEAE",[2]; monotherapy 50 mg bid (n=8),0 n (%)
same,"Fatigue, any-grade TEAE",[2]; monotherapy 50 mg bid (n=8),1 (12.5) n (%)
same,"Fatigue, grade ≥3 TEAE",[2]; monotherapy 50 mg bid (n=8),0 n (%)
same,"Hypoalbuminaemia, any-grade TEAE",[2]; monotherapy 50 mg bid (n=8),0 n (%)
same,"Hyponatraemia, any-grade TEAE",[2]; monotherapy 50 mg bid (n=8),0 n (%)
same,"Hyponatraemia, grade ≥3 TEAE",[2]; monotherapy 50 mg bid (n=8),0 n (%)
same,"Malignant neoplasm progression, grade ≥3 TEAE",[2]; monotherapy 50 mg bid (n=8),0 n (%)
same,"Nausea, any-grade TEAE",[2]; monotherapy 50 mg bid (n=8),2 (25.0) n (%)
same,"Oedema peripheral, any-grade TEAE",[2]; monotherapy 50 mg bid (n=8),2 (25.0) n (%)
same,"Vomiting, any-grade TEAE",[2]; monotherapy 50 mg bid (n=8),2 (25.0) n (%)
same,"ALT increased, any-grade TEAE",[2]; monotherapy 75 mg bid (n=7),0 n (%)
same,"AST increased, any-grade TEAE",[2]; monotherapy 75 mg bid (n=7),0 n (%)
same,"Abdominal pain, any-grade TEAE",[2]; monotherapy 75 mg bid (n=7),0 n (%)
same,"Abdominal pain, grade ≥3 TEAE",[2]; monotherapy 75 mg bid (n=7),0 n (%)
same,"Anaemia, any-grade TEAE",[2]; monotherapy 75 mg bid (n=7),3 (42.9) n (%)
same,"Anaemia, grade ≥3 TEAE",[2]; monotherapy 75 mg bid (n=7),1 (14.3) n (%)
same,Any TEAE,[2]; monotherapy 75 mg bid (n=7),7 (100.0) n (%)
same,Any grade ≥3 TEAE,[2]; monotherapy 75 mg bid (n=7),2 (28.6) n (%)
same,Any irTEAE,[2]; monotherapy 75 mg bid (n=7),0 n (%)
same,"Colitis, irTEAE",[2]; monotherapy 75 mg bid (n=7),0 n (%)
same,"Constipation, any-grade TEAE",[2]; monotherapy 75 mg bid (n=7),1 (14.3) n (%)
same,"Decreased appetite, any-grade TEAE",[2]; monotherapy 75 mg bid (n=7),2 (28.6) n (%)
same,"Diarrhoea, any-grade TEAE",[2]; monotherapy 75 mg bid (n=7),0 n (%)
same,"Fatigue, any-grade TEAE",[2]; monotherapy 75 mg bid (n=7),3 (42.9) n (%)
same,"Fatigue, grade ≥3 TEAE",[2]; monotherapy 75 mg bid (n=7),0 n (%)
same,"Hypoalbuminaemia, any-grade TEAE",[2]; monotherapy 75 mg bid (n=7),0 n (%)
same,"Hyponatraemia, any-grade TEAE",[2]; monotherapy 75 mg bid (n=7),1 (14.3) n (%)
same,"Hyponatraemia, grade ≥3 TEAE",[2]; monotherapy 75 mg bid (n=7),0 n (%)
same,"Malignant neoplasm progression, grade ≥3 TEAE",[2]; monotherapy 75 mg bid (n=7),0 n (%)
same,"Nausea, any-grade TEAE",[2]; monotherapy 75 mg bid (n=7),3 (42.9) n (%)
same,"Oedema peripheral, any-grade TEAE",[2]; monotherapy 75 mg bid (n=7),0 n (%)
same,"Vomiting, any-grade TEAE",[2]; monotherapy 75 mg bid (n=7),3 (42.9) n (%)
same,"ALT increased, any-grade TEAE",[2]; monotherapy 100 mg bid (n=85),4 (4.7) n (%)
same,"AST increased, any-grade TEAE",[2]; monotherapy 100 mg bid (n=85),8 (9.4) n (%)
same,"Abdominal pain, any-grade TEAE",[2]; monotherapy 100 mg bid (n=85),15 (17.6) n (%)
same,"Abdominal pain, grade ≥3 TEAE",[2]; monotherapy 100 mg bid (n=85),5 (5.9) n (%)
same,"Anaemia, any-grade TEAE",[2]; monotherapy 100 mg bid (n=85),11 (12.9) n (%)
same,"Anaemia, grade ≥3 TEAE",[2]; monotherapy 100 mg bid (n=85),4 (4.7) n (%)
same,Any TEAE,[2]; monotherapy 100 mg bid (n=85),81 (95.3) n (%)
same,Any grade ≥3 TEAE,[2]; monotherapy 100 mg bid (n=85),40 (47.1) n (%)
same,Any irTEAE,[2]; monotherapy 100 mg bid (n=85),1 (1.2) n (%)
same,"Constipation, any-grade TEAE",[2]; monotherapy 100 mg bid (n=85),18 (21.2) n (%)
same,"Decreased appetite, any-grade TEAE",[2]; monotherapy 100 mg bid (n=85),17 (20.0) n (%)
